Test results: ChEMBL document CHEMBL4376878, “Potent Thiophene Antagonists of Human Complement C3a Receptor with Anti-Inflammatory Activity” (J Med Chem, 2020)
pEC50, pIC50: −log10 of the molar value. The source made the active and inactive calls. The calls are words filed in the database; no cut-off is given here. Residues, ends and D or L forms follow the SMILES beside them.

Key:
[1] = target: T1, C3a anaphylatoxin chemotactic receptor (Homo sapiens, UniProt Q16581); assay: Agonist activity at C3a receptor in human MDM cells assessed as induction of intracellular calcium release measured at 1 sec interval for => 200 secs by Fluo-3 AM dye-based FLIPR assay; format: cell-based; settings: for pEC50: read-out: EC50; for EC50: read-out: pEC50 (converted)
T1 sequence (Q16581 whole entry): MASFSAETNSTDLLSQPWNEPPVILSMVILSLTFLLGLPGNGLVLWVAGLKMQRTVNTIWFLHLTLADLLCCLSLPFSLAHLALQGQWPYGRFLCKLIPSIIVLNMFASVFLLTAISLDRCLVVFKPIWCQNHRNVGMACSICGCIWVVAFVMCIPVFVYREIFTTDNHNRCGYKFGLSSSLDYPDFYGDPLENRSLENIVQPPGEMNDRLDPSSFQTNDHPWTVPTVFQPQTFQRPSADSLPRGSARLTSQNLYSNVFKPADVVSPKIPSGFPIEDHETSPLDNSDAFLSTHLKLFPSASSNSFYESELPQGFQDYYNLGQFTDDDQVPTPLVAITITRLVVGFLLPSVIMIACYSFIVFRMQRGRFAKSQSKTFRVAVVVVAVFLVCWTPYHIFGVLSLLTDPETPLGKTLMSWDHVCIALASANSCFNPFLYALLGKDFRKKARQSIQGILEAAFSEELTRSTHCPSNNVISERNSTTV
Method in brief: (§1)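 HMDMs were differentiated from CD14⁺ monocytes with M-CSF (100 ng/mL) for 7 days and seeded overnight at 5 × 10⁴ cells/well. Cells were loaded with 4 μM Fluo-3 AM for 1 h at 37 °C, then placed in HBSS with 2.5 mM probenecid and 20 mM HEPES, pH 7.4. Agonist was added on FLIPR and read at ex 495/em 520 nm. EC50 is relative to the maximum from 1 μM C3a; n ≥ 3.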

[2] = target: T1, C3a anaphylatoxin chemotactic receptor; assay: (§2) Antagonist activity at C3a receptor in human MDM cells assessed as inhibition of C3a-induced intracellular calcium release preincubated for 30 mins followed by C3a addition and measured at 1 sec interval for => 200 secs by Fluo-3 AM dye-based FLIPR assay; format: functional, cell-based; settings: for pIC50: read-out: IC50
Method in brief: (§3)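 Macrophages were derived from CD14⁺ monocytes (M-CSF, 7 days) and dye-loaded with 4 μM Fluo-3 AM for 1 h at 37 °C in HBSS/probenecid/HEPES, pH 7.4. Antagonist was preincubated for 30 min at 37 °C before addition of synthetic full-length human C3a (100 nM). FLIPR fluorescence was read at ex 495/em 520 nm. Percent response was plotted against log concentration; n ≥ 3.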

[3] = target: T2, C3a anaphylatoxin chemotactic receptor (Homo sapiens) (UniProt Q16581); assay: (§4) Antagonist at C3a receptor in human LAD2 cells assessed as inhibition of C3a-induced beta-hexosaminidase release preincubated for 30 mins followed by C3a addition; format: cell-based
T2 sequence (whole entry): T1 sequence (Q16581 whole entry)
Method in brief: (§5)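 LAD2 mast cells grown with SCF, 1 × 10⁴ cells/well seeded overnight and presensitized overnight with IgE (100 ng/mL). Compounds preincubated 30 min at 37 °C in 0.1 M HEPES pH 7.4, then C3a added and β-hexosaminidase release measured. IC50 is concentration inhibiting 50% of release induced by 100 nM C3a; n ≥ 3.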

[4] = target: T1, C3a anaphylatoxin chemotactic receptor; assay: as §4; format: cell-based; method in brief: as §5
Rattus norvegicus [5] = assay: Antiinflammatory activity in Wistar rat model of BR103-induced paw edema assessed as reduction in hind paw swelling at <30 mg/kg, po administered via gavage pretreated for 2 hrs followed by BR103 challenge and measured after 0.5 to 2 hrs by digital caliper method; format: functional, organism-based
[6] = Stability of the compound in rat plasma at 1 mM measured after 10 mins by LC-MS analysis; format: ADME, cell-free; settings: 1000 µM
[7] = AUC (0 to 8 hrs) in Wistar rat at 0.5 mg/kg, iv by LC-MS/MS analysis; format: ADME, organism-based; design: time < 8 hr, dose 0.5 mg/kg, route intravenous; settings: in vivo
Method in brief: (§6)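 Male Wistar rats with jugular vein catheter, fasted overnight; dosed p.o. by gavage in olive oil or i.v. via catheter in 50% DMSO. Blood drawn from conscious unrestrained rats 5 min before dosing, then 5, 15, 30 min and 1–8 h after. Volume replaced with heparinized saline. Rats fed after 4 h sample. n = 3 per route.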

[8] = Volume of distribution in Wistar rat at 0.5 mg/kg, iv by LC-MS/MS analysis; format: ADME, organism-based; settings: in vivo; method in brief: as §6
[9] = Elimination half-life in Wistar rat at 0.5 mg/kg, iv by LC-MS/MS analysis; format: ADME, organism-based; settings: in vivo, read-out: beta t1/2; method in brief: as §6
[10] = target: T1, C3a anaphylatoxin chemotactic receptor; assay: Partial agonist activity at C3a receptor in human MDM cells assessed as induction of intracellular calcium release at higher concentration measured at 1 sec interval for => 200 secs by Fluo-3 AM dye-based FLIPR assay relative to control; format: cell-based; method in brief: as §1
[11] = target: T2, C3a anaphylatoxin chemotactic receptor (Homo sapiens); assay: Potency index, ratio of SB290157 IC50 to test compound IC50 for antagonist activity at C3a receptor in human MDM cells; format: cell-based
[12] = target: T2, C3a anaphylatoxin chemotactic receptor (Homo sapiens); assay: Displacement of Eu-DTPA-C3a from Galpha16-coupled C3a receptor (unknown origin) expressed in HEK293 cells measured after 60 mins by time-resolved fluorescence assay; format: cell-based
[13] = target: T3, C5a anaphylatoxin chemotactic receptor 1 (Homo sapiens) (UniProt P21730); assay: Antagonist activity at C5a receptor in human MDM cells assessed as inhibition of C5a-induced intracellular calcium release preincubated for 30 mins followed by C5a addition and measured at 1 sec interval for => 200 secs by Fluo-3 AM dye-based FLIPR assay; format: functional, cell-based
T3 sequence (whole entry): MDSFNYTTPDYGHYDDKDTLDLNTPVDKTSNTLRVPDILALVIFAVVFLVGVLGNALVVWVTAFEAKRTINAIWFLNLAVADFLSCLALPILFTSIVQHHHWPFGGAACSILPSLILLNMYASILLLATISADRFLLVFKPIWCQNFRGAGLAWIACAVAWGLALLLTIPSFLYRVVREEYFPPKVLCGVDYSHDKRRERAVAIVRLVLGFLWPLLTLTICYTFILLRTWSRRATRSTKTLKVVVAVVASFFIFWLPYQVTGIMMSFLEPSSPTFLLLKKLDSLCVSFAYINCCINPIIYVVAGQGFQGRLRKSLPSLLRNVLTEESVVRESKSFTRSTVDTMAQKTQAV
Method in brief: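 HMDMs from CD14+ monocytes after 7 days in M-CSF; 5 × 10⁴ cells/well seeded overnight. Cells loaded 1 h at 37 °C with 4 μM Fluo-3 AM, then washed into HBSS with 2.5 mM probenecid and 20 mM HEPES, pH 7.4. Antagonist preincubated 30 min at 37 °C before C5a. Fluorescence (ex 495/em 520 nm) read every 1 s for ≥200 s.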

[14] = Stability of the compound in rat plasma at 1 mM measured after 4 hrs by LC-MS analysis; format: ADME, cell-free
Method in brief: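 Compound added to rat plasma from 1 mM DMSO stock (stock concentration) and incubated at 37 °C. Samples taken at 0, 5, 15, 30, 60, 120 and 240 min, quenched in MeCN/H₂O 9:1, centrifuged and analyzed by LC-MS. Plasma activity checked with SLIGRL-NH₂.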

[15] = Stability of the compound in rat liver microsomes assessed as compound degradation at 1 uM preincubated for 5 mins followed by NADPH addition and measured after 1 hr by LC-MS/MS analysis; format: ADME, Microsome; settings: read-out: Drug degradation
Method in brief: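 Compound at 1 μM in 100 mM phosphate buffer pH 7.4 with 0.1% DMSO was mixed with rat liver microsomes and preincubated 5 min at 37 °C before NADPH was added. Samples taken at 0, 5, 15, 30 and 60 min, quenched in MeCN/H₂O 9:1 and analyzed by LC-MS/MS. Microsome activity checked with SLIGRL-NH₂; n = 3.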

[16] = target: T2, C3a anaphylatoxin chemotactic receptor (Homo sapiens); assay: Potency index, ratio of SB290157 IC50 to test compound IC50 for antagonist activity at C3a receptor in human LAD2 cells assessed as inhibition of C3a-induced beta-hexosaminidase release; format: cell-based
[17] = Clearance in Wistar rat at 0.5 mg/kg, iv by LC-MS/MS analysis; format: ADME, organism-based; settings: in vivo; method in brief: as §6
[18] = AUC (0 to 8 hrs) in Wistar rat at 10 mg/kg, po by LC-MS/MS analysis; format: ADME, organism-based; design: dose 10 mg/kg, time < 8 hr, route oral; settings: in vivo; method in brief: as §6
[19] = Tmax in Wistar rat at 10 mg/kg, po by LC-MS/MS analysis; format: ADME, organism-based; settings: in vivo; method in brief: as §6
[20] = Cmax in Wistar rat at 10 mg/kg, po by LC-MS/MS analysis; format: ADME, organism-based; design: dose 10 mg/kg, route oral; settings: in vivo; method in brief: as §6
Rattus norvegicus [21] = assay: Antiinflammatory activity in Wistar rat model of BR103-induced paw edema assessed as reduction in hind paw swelling at 10 mg/kg, po administered via gavage pretreated for 2 hrs followed by BR103 challenge and measured after 30 mins by digital caliper method relative to control; format: functional; design: scale not given: the % may be the effect or the level left
Method in brief: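 Male Wistar rats were given antagonist at 10 mg/kg by oral gavage in olive oil 2 h before intraplantar BR103 (350 μg in 100 μL of 5% DMSO). Sham paws received vehicle; sham and control rats received olive oil only. Paw thickness and width were measured with digital calipers at 0, 0.5, 1 and 2 h after agonist; n = 3 per group.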

Rattus norvegicus [22] = assay: Antiinflammatory activity in Wistar rat model of BR103-induced paw edema assessed as reduction in hind paw swelling at 30 mg/kg, po administered via gavage pretreated for 4 hrs followed by BR103 challenge and measured after 30 mins by digital caliper method relative to control; format: functional; design: scale not given: the % may be the effect or the level left
Method in brief: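 For duration of action, antagonist was given at 30 mg/kg by oral gavage in olive oil at 1, 2, 4, 6, 8 or 12 h before intraplantar BR103 (350 μg/paw) in male Wistar rats. Controls received olive oil 2 h before challenge. Paw thickness and width were measured with calipers at 0 and 0.5 h; n = 3 per group.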

[23] = target: T2, C3a anaphylatoxin chemotactic receptor (Homo sapiens); assay: as §2; format: functional, cell-based; method in brief: as §3
[24] = AUC (0 to 8 hrs) in Wistar rat at 1 mg/kg, iv by LC-MS/MS analysis; format: ADME, organism-based; design: time < 8 hr, dose 1 mg/kg, route intravenous; settings: in vivo; method in brief: as §6
[25] = Volume of distribution in Wistar rat at 1 mg/kg, iv by LC-MS/MS analysis; format: ADME, organism-based; settings: in vivo; method in brief: as §6
[26] = Elimination half-life in Wistar rat at 1 mg/kg, iv by LC-MS/MS analysis; format: ADME, organism-based; settings: in vivo, read-out: beta t1/2; method in brief: as §6
[27] = Clearance in Wistar rat at 1 mg/kg, iv by LC-MS/MS analysis; format: ADME, organism-based; settings: in vivo; method in brief: as §6

Compound | pEC50 [1] | EC50 [1] [nM] | pIC50 [2] | inhibition [3] | pIC50 [4] | Ratio IC50 [11] | inhibition [13] | Stability [14] | metabolised at 1 h, 1 µM [15] [%] | Ratio IC50 [16] | AUC(0-t) at 8 h [18] [ng·h/mL] | Tmax [19] [h] | Cmax [20] [ng/mL] | Activity (Rattus norvegicus [21]) [%] | other results
N=C(N)NCCC[C@H](NC(=O)COCC(c1ccccc1)c1ccccc1)C(=O)O | < 4.00 | > 100000 | 5.42 to 5.89 | Dose-dependent effect | 6.27 |  |  |  |  |  |  |  |  |  | IC50 ([2]; read-out: pIC50 (converted)): 3980 nM; Activity (Rattus norvegicus [5]): inactive
CC(C)C[C@H](NC(=O)OC(C)(C)C)C(=O)N[C@@H](C)C(=O)N[C@@H](CCCNC(=N)N)C(=O)O (HELM PEPTIDE1{[CC(C)(C)OC(=O)[*:2]].L.A.R}$$$$V2.0) |  |  |  |  |  |  |  |  |  |  |  |  |  |  | Stability [6]: Unstable
N=C(N)NCCC[C@H](NC(=O)c1ccc(C(c2ccccc2)c2ccccc2)s1)C(=O)O | < 4.00 | > 100000 | 7.07 | Dose-dependent effect | 8.40 | 15 | inactive | Stable | 60 | 100 | 436 | 3.5 | 91 | 20 | AUC(0-t) at 8 h [7]: 811 ng·h/mL; Vd [8]: 0.4 L; half-life [9]: 0.533 h; Activity [10]: 30 to 80%; inhibition [12]: Dose-dependent effect; clearance [17]: 10.3 mL/min/kg; Activity (Rattus norvegicus [22]): <=60%
Cc1cc(C(c2ccccc2)c2ccccc2)sc1C(=O)N[C@@H](CCCNC(=N)N)C(=O)O | < 4.00 | > 100000 | 8.15 | Dose-dependent effect | 8.70 | 100 | inactive | Stable | 40 | 100 | 90 | 4 | 23 | 49 | inhibition [23]: Dose-dependent effect; AUC(0-t) at 8 h [24]: 779 ng·h/mL; Vd [25]: 0.7 L; half-life [26]: 0.75 h; clearance [27]: 18 mL/min/kg
